Assay outcomes as filed in PubChem.
NPY2 pot ag = NPY-Y2 potentiators or agonists, primary screen, cell-based. activation, % at 3.6 µM. Neuropeptide Y receptor type 2 (Homo sapiens), P49146. cells expressing NPY-Y2, potentiator/agonist read-out. 0.45% of 220,000 active; in the data active = activation above about 27%;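 note: cells stimulated with NPY near EC25 plus isoproterenol at EC100; 0% = vehicle plus submaximal agonist and 100% = vehicle plus saturating agonist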
Target sequence (P49146 whole entry, looked up): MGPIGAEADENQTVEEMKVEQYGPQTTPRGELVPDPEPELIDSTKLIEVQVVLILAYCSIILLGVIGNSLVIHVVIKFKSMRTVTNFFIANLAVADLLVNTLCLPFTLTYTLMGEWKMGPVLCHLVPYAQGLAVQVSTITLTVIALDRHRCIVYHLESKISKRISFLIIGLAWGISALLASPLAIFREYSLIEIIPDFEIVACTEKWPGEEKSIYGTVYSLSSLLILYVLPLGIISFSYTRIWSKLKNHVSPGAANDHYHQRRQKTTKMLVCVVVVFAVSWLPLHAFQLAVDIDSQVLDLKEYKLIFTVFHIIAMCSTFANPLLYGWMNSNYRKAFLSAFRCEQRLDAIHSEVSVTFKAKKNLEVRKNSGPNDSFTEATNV
NPY1 pot ag = NPY-Y1 receptor potentiators or agonists, primary screen, cell-based. Neuropeptide Y receptor type 1 (Homo sapiens), P25929. NPY-Y1 expressing cells, potentiator/agonist activation. activation, % at 3.6 µM. 0.37% of 220,000 active. AID 1304, 2008; in the data active = activation above about 33%, passing the limit was not always enough;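 note: cells stimulated with NPY at EC10 then isoproterenol at EC100; 0% = low agonist plus stimulus and 100% = saturating agonist plus stimulus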
NPY Y1 blocker = NPY-Y1 receptor antagonists, primary screen, cell-based; Neuropeptide Y receptor type 1 (Homo sapiens), P25929; HEK293-CNG Y1 cells, membrane potential fluorescence; NPY at EC95, then isoproterenol; inhibition, % at 3.6 µM; 1% of 200,000 active;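 active = inhibition above the campaign mean inhibition of all tested compounds plus 3 SD, cut at about 20% in these data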;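 note: 0% = DMSO wells given NPY plus isoproterenol and 100% = isoproterenol alone without NPY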
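Material: HEK293 Y1/CNG channel cell line | Also added: NPY (25 nM), isoproterenol (1 µM), Ro 20-1724 (25 µM) | Compound: One concentration, 3.6 µM, in 0.4% DMSO | Schedule: 3 h dye uptake, 1 h room-temperature compound, 45 min post-isoproterenol | Signal: Membrane-potential fluorescent dye readout | Read-out: % inhibition of NPY effect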
NPY Y2 blocker = NPY-Y2 receptor antagonists, primary screen, cell-based; NPY-Y2 expressing cells, antagonist mode; inhibition, % at 2.7 µM; 0.99% of 140,000 active; AID 793, 2007; Neuropeptide Y receptor type 2 (Homo sapiens), P49146; in the data active = inhibition above about 17%;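 note: 0% = vehicle with agonist challenge and 100% = reference antagonist with challenge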
* = called active by the depositor; nt = not tested or not shown. A selection: hits, their analogues and other compounds. The true share with any hit is near 1.8%.

SMILES | NPY2 pot ag | NPY1 pot ag | NPY Y1 blocker | NPY Y2 blocker
C/C(NC(=O)c1cccs1)=C1\C(=O)C[C@@H]2[C@H]1C2(C)C | -11.2 | -12.8 | 21.6* | 5.2
COCC(=O)N1CCN(c2ccc([N+](=O)[O-])cc2)CC1 | 18.9 | 42.2* | -4.6 | 4.1
CCCCCCCCC[n+]1cccc2c3ccccc3ccc21 | -6.8 | -83.0 | 55.5* | 18.7*
N=c1c(C(=O)NCc2ccco2)cc2c(=O)n3ccccc3nc2n1Cc1ccc(Cl)cc1 | -25.4 | 10.0 | 36.0* | 25.0*
CCOC(=O)c1cnc2ccc(OCC)cc2c1NCc1ccccc1 | -66.6 | -198.9 | 69.7* | 65.7*
CC1(C)CC(N2CCN(c3ccccc3)CC2)=CC(=[N+]2CCCC2)C1 | 16.9 | 1.9 | 3.6 | 3.4
O=C(CSc1nnc(-c2cccnc2)n1Cc1ccco1)Nc1nc(-c2ccc(F)cc2)cs1 | -6.9 | 11.2 | -3.3 | 1.8
COC(=O)c1sc(NC(=O)c2ccc(Cn3cc(Cl)cn3)o2)c(C#N)c1C | 35.6* | 60.4* | -11.0 | -8.0
NC(=O)COC(=O)c1ccccc1OCc1ccccc1Cl | -0.5 | 8.3 | -5.3 | nt
COc1ccc(/C=C(/NC(=O)c2ccccc2)c2nc3ccccc3[nH]2)cc1OC | -6.5 | 6.6 | -4.0 | 2.2
CCOC(=O)c1cc(NC(=O)Nc2ccc(Br)cc2)c(C)nc1C | 2.1 | -3.7 | 0.3 | nt
C/C(=N/NC(=O)C(C)n1nc(C)c([N+](=O)[O-])c1C)c1ccc(OCC(N)=O)cc1 (configuration not stated) | -3.2 | 16.7 | nt | nt
O=S(=O)(Nc1nc2ccccc2nc1Nc1ccc(N2CCOCC2)cc1)c1cc(Cl)ccc1Cl | 8.4 | 3.7 | -5.9 | 1.3
COc1ccc(OCc2n(CC(=O)OC3CC(C)CCC3C(C)C)c3ccccc3[n+]2C)cc1 (configuration not stated) | -51.6 | -104.8 | nt | nt
C=CCNc1nc(Nc2ccc(-c3nc4ccccc4o3)cc2)nc(N2CCOCC2)n1 | 2.2 | 16.4 | 7.6 | 3.9
CC(C)(C)c1ccc(Oc2ccc(NC(=O)c3ccco3)cn2)cc1 | 57.6* | 53.9* | nt | nt
Cc1ccsc1CNC(=O)c1c(-c2ccccc2)noc1C | 9.1 | 0.4 | nt | nt
Cc1ccc(N=C2NC(=O)CS2)cc1 | 0.7 | 13.5 | -1.9 | 3.5
C/C(=N\Nc1cccc(Cl)c1)c1ccncc1 | 39.8* | 39.0* | -12.3 | nt
CC(C)(C)c1ccc(CN2C3=NCCCN3c3ccccc32)cc1 | -34.7 | -62.7 | 25.4* | 19.6*
CCn1cc(CNCc2c(C(=O)N3CCCCC3)nc3c(C)cccn23)cn1 | -9.7 | -15.6 | 20.6* | nt
COc1ccc(C(O)c2coc3ccc(O)c(CN(C)C)c23)cc1 (configuration not stated) | 100.4* | 106.6* | -21.4 | 3.2
Cc1ccc(-n2c(C)cc(C=C(C#N)C#N)c2C)cc1 | -13.1 | -25.2 | 31.7* | 18.2*
CC1=CC(C)(C)n2c(O)c(N=NC(N)=S)c3cccc1c32 | 13.0 | -10.8 | -4.9 | 0.7
CC(C)OC(=O)CSc1nc(-c2ccc(F)cc2)cc(C(F)(F)F)n1 | -0.6 | -39.0 | 28.2* | 24.8*
SMILES | NPY2 pot ag | NPY1 pot ag | NPY Y1 blocker | NPY Y2 blocker
O=C(c1cc2nc(-c3ccccc3)cc(-c3ccccc3)n2n1)N1CCN(C(=O)c2ccco2)CC1 | -2.5 | -4.0 | 9.0 | 7.1
O=C1/C(=C/c2cccs2)Cc2ccccc21 | 8.9 | 13.1 | -0.6 | 5.5
Cc1[nH]nc2c1C(c1ccc(N(C)C)cc1)C1=C(CC(C)(C)CC1=O)N2 (configuration not stated) | -22.4 | -2.3 | 20.5* | nt
Cc1c(NC(=O)c2ccc(CN3CCc4ccccc4C3)cc2)c(=O)n(-c2ccccc2)n1C | 14.3 | 7.8 | 3.2 | 1.3
N=c1c2c(-c3ccccc3)c(-c3ccccc3)n(Cc3ccccc3)c2ncn1CCO | -24.9 | -99.8 | 61.2* | 63.2*
CC(CCc1ccccc1)NC(=O)Cc1cccs1 (configuration not stated) | 0.2 | 17.8 | -5.1 | nt
CCn1c(=N)n(CC(O)COc2cccc(C)c2)c2ccccc21 (configuration not stated) | -10.4 | -43.4 | 20.2* | 21.1*
Cc1cc2ccccn2c1C(=O)c1ccc(N/N=C/c2ccc(C(=O)O)cc2)c([N+](=O)[O-])c1 | -19.6 | 21.0 | nt | nt
CCOc1ccc(NC2c3ccccc3C(=O)N2Cc2ccc3c(c2)OCO3)cc1 (configuration not stated) | 6.4 | -3.6 | -2.8 | 2.3
CCOC(=O)c1cn(CC(=O)Nc2ccc(OC)cc2OC)nn1 | 3.4 | 4.9 | -4.2 | nt
Clc1ccc(C2=Nn3c(nnc3-c3n[nH]c4c3CCC4)SC2)cc1 | -32.3 | -36.1 | 7.1 | 10.3
CC(C)Cn1cnc2c(c(-c3ccccc3)c(-c3ccccc3)n2Cc2ccco2)c1=N | 3.0 | 3.6 | 40.2* | 76.2*
Cc1ccc(NC(=O)NC(=O)CN2C(=O)NC3(CCCCCCC3)C2=O)c(C)c1 | -5.6 | 39.5* | 7.8 | 4.7
Nc1nnc(SCC(=O)c2ccc3c(c2)NC(=O)CO3)s1 | -3.8 | -5.2 | -5.3 | nt
O=C(N/C(=C/c1cccc(Br)c1)c1nc(=S)[nH][nH]1)c1ccccc1 | 25.5* | 51.2* | -13.1 | -3.3
COc1cccc(/C=N/n2c(SC)nnc2-c2ccccc2)c1O | -18.6 | -8.5 | 18.0 | 4.4
COc1ccc(Br)cc1CN1CCCCCCC1 | -25.4 | -30.6 | 21.6* | 21.3*
CCOC(=O)C1(P(=O)(c2ccc(Cl)cc2)c2ccc(Cl)cc2)CCC1 | -45.1 | -18.4 | 27.7* | 26.7*
COc1ccc(OC(=O)CCc2c[nH]c3ccccc23)cc1 | -4.6 | -15.2 | 13.6 | nt
O=C(Cn1nnc(-c2cccc(C(F)(F)F)c2)n1)NC(=O)NCc1ccco1 | -23.2 | -36.9 | 13.8 | 21.0*
CC(=O)c1ccc(NC(=O)Nc2cccc(Cl)c2)cc1 | 10.8 | 18.0 | -7.3 | -1.0
CC1CCCCC1NC(=O)COC(=O)c1ccccc1NC(=O)c1ccco1 (configuration not stated) | -7.7 | -31.9 | 29.8* | 19.3*
CS/C(N)=N/S(=O)(=O)c1ccc(NC(C)=O)cc1 | -3.9 | 4.5 | nt | nt
CCOc1ccc(NC(=O)c2cc(F)c(F)cc2Cl)cc1OCC | -0.9 | 0.2 | 4.0 | nt
Cc1ccc(N/C(N)=N/c2nc(CSc3nnc(C)s3)cc(=O)[nH]2)c(C)c1 | -6.1 | 11.1 | 20.4* | nt
COc1ccc(NC(=S)N2CCC(c3nc4ccccc4o3)CC2)c(OC)c1 | -16.7 | 0.3 | 2.6 | nt
CN(Cc1ccccc1)CC(O)COc1ccc(CNCc2cccnc2)cc1 (configuration not stated) | -16.4 | -19.1 | 6.5 | nt
CC(C)c1ccc(NC(=O)c2cccc(Br)c2)cc1 | -17.0 | -7.4 | 6.7 | nt
NCCc1c(-c2ccccc2)n(-c2ccccc2)c2ccccc12 | 0.3 | 5.1 | 18.9 | nt
